Results on one compound are retold here after ChEMBL document CHEMBL4024770, “Augmentation of Anticancer Drug Efficacy in Murine Hepatocellular Carcinoma Cells by a Peripherally Acting Competitive N-Methyl-d-aspartate (NMDA) Receptor Antagonist” (J Med Chem, 2017).

pIC50, pKi: −log10 of the molar value.

Data set [1] has as its target Glutamate receptor ionotropic, kainate 3 (Rattus norvegicus, UniProt P42264). In words: Displacement of [3H]-KA from recombinant homomeric rat GluK3a receptor expressed in baculovirus infected Sf9 insect cell membranes by scintillation counting method. (In general: In a radioligand displacement assay an active substance lowers the binding of a labelled ligand.)
A short description of data set [2]: Displacement of [3H]-AMPA from AMPA receptor in Sprague-Dawley rat brain synaptosomes after 30 mins by scintillation counting method. It is filed as subcellular.
Data set [3] is described as follows: Displacement of [3H]-KA from KA receptor in Sprague-Dawley rat brain synaptosomes after 60 mins by scintillation counting method. It is filed as subcellular.
Data set [4] addresses Glutamate receptor ionotropic, kainate 2 (Rattus norvegicus, UniProt P42260). The data set is described as follows: Displacement of [3H]-KA from recombinant homomeric rat GluK2 (V,C,R)a receptor expressed in baculovirus infected Sf9 insect cell membranes by scintillation counting method.
The target in data set [5] is Glutamate NMDA receptor; Grin1/Grin2a (Rattus norvegicus, UniProt P35439+Q00959). In words: Antagonist activity at recombinant rat GluN1a/GluN2A expressed in Xenopus laevis oocytes assessed as inhibition of glycine/glutamate-mediated current responses by two-electrode voltage clamp method. It is filed as cell-based. An outline of the steps:
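Xenopus oocytes were injected with rat GluN1 and GluN2A–D cRNA (1:2) and recorded 2–6 days later by TEVC at room temperature, −40 mV, in Ba2+-containing recording solution, pH 7.4. Currents were evoked by 100 μM glycine plus glutamate at 2–3× EC50: 10 μM for GluN2A, 3 μM for GluN2B and GluN2C, 1 μM for GluN2D. IC50 from Hill fits per oocyte; Ki estimated.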
In general terms: In two-electrode clamp one electrode senses voltage and the other passes current.

The test system of data set [6] is Plasma. The data set is described as follows: Cmax in mouse plasma at 10 mg/kg, ip administered as bolus dose by LC-MS/MS analysis. It is filed as ADME, organism-based. The note with it: in vivo. Also on record: dose 10 mg/kg, route intraperitoneal. A digest of the protocol:
(§1)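 Adult male mice (25 ± 5 g) given a single 10 mg/kg i.p. bolus, prepared as a 5.0 mM solution in 0.9% NaCl. Animals were decapitated at five time points between 10 and 240 min. Plasma was precipitated with acetonitrile containing internal standard. Brain and liver were homogenized in water (1:3) and precipitated the same way. Analysis by LC-MS/MS, with AUC0–240, Cmax, tmax, t½β and liver/plasma ratio derived from the concentration-time data.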

In data set [7] the test system is Plasma. In words: Elimination half life in mouse plasma at 10 mg/kg, ip administered as bolus dose by LC-MS/MS analysis. It is filed as ADME, organism-based. The note with it: in vivo. A digest of the protocol: as §1
Data set [8] deals with Liver. In words: AUC (0 to 240 mins) in mouse liver at 10 mg/kg, ip administered as bolus dose by LC-MS/MS analysis. It is filed as ADME, organism-based. Also on record: dose 10 mg/kg, time < 4 hr, route intraperitoneal. The settings on record: in vivo, 4 h. An outline of the steps: as §1
Data set [9] deals with Liver. The data set is described as follows: Elimination half life in mouse liver at 10 mg/kg, ip administered as bolus dose by LC-MS/MS analysis. It is filed as ADME, organism-based. The note with it: in vivo. An outline of the steps:
as §1

Data set [10] has as its system Brain. In words: Cmax in mouse brain at 10 mg/kg, ip administered as bolus dose measured at 30 mins by LC-MS/MS analysis. It is filed as ADME, organism-based. Also on record: dose 10 mg/kg, route intraperitoneal. The settings on record: in vivo, 0.5 h. A digest of the protocol: as §1
A short description of data set [11]: Liver to plasma partition coefficient in mouse at 10 mg/kg, ip administered as bolus dose by LC-MS/MS analysis. The settings on record: other tissue. It is filed as ADME, organism-based. A digest of the protocol:
as §1

Data set [12] deals with Mus musculus. In words: Toxicity in mouse assessed as behavioral changes at 10 mg/kg, ip administered as bolus dose. It is filed as organism-based. The note with it: in vivo.
The species entered for data set [13] is Mus musculus. The data set is described as follows: Antagonist activity at NMDA receptor in Nras driven p53 deficient mouse HCC cell membranes assessed as PGE2 levels at 10 uM after 24 hrs by LC-MS/MS method relative to control. More on the design: scale not given: the % may be the effect or the level left. A digest of the protocol: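 Mouse Nras-driven p53−/− HCC cells in DMEM with 2 mM L-glutamine, 10% heat-inactivated FBS and penicillin/streptomycin. Cells incubated 24 h with or without antagonist, either without LPS or with 2.5 μg/mL LPS in the growth medium. Cells washed three times with ice-cold HBSS and lysed in acetonitrile on ice. PGE₂ in lysates measured by LC-MS/MS (LLOQ 1 nM) and expressed as % of control; n=3.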

The species entered for data set [14] is Mus musculus. The data set is described as follows: Antagonist activity at NMDA receptor in Nras driven p53 deficient mouse HCC cell membranes assessed as LPS-stimulated PGE2 levels at 100 uM after 24 hrs by LC-MS/MS method (reference value: 162 +/- 7%). More on the design: scale not given: the % may be the effect or the level left. A digest of the protocol: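 Nras-driven p53−/− mouse HCC cells in DMEM/10% FBS were incubated 24 h with or without 100 μM compound. This was done without LPS and with LPS (2.5 μg/mL) in the growth medium. Cells were washed with ice-cold HBSS and lysed in acetonitrile on ice. PGE2 in the lysates was quantified by LC-MS/MS and expressed as % of control. Mean ± SEM, n=3; one-way ANOVA/Tukey.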

Data set [15] is filed under the species Mus musculus. In words: Antagonist activity at NMDA receptor in Nras driven p53 deficient mouse HCC cell membranes assessed as Abcg2 protein expression levels at 10 uM by […] analysis relative to control. Also on record: scale not given: the % may be the effect or the level left. A digest of the protocol: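 Mouse Nras-driven p53−/− HCC cells in DMEM with 10% FBS, exposed 48 h with or without 10 μM antagonist, washed, pelleted and snap-frozen. Crude membrane fraction isolated. 50 μg protein reduced, alkylated, precipitated, then Lys-C digested (3 h, rt) and trypsin digested (1:100, 37°C, 16 h). One unique peptide per transporter quantified by multiplexed SRM/MRM LC-MS/MS against stable isotope-labelled standards. Unpaired two-tailed t-test versus control, n=4.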

For data set [16], the species on record is Mus musculus. The data set is described as follows: Antagonist activity at NMDA receptor in Nras driven p53 deficient mouse HCC cell membranes assessed as decrease in Abcc1 to 5 protein expression levels by measuring fluorescein accumulation at 10 uM preincubated for 24 hrs followed by compound wash out and addition of fluorescein measured after 30 mins by fluorescence assay relative to control. Also on record: scale not given: the % may be the effect or the level left. A digest of the protocol: (§2)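 Nras p53−/− HCC cells (1 × 10⁵/well) were pretreated 24 h with or without 10 μM. They were then washed 3× in warm HBSS (choline chloride, pH 7.4) and incubated at 37 °C with probe in HBSS. Incubation was 30 min for [3H]-digoxin, 20 μM fluorescein or 10 μM sorafenib, and 5 min for [14C]-L-leucine or [14C]-D-glucose. Cells were washed ice-cold and lysed in 0.1 M NaOH. Read-out was scintillation, fluorescence or LC-MS/MS, normalized to protein.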

For data set [17], the species on record is Mus musculus. The data set is described as follows: Antagonist activity at NMDA receptor in Nras driven p53 deficient mouse HCC cell membranes assessed as decrease in Slc2a1 protein expression levels by measuring [14C]-D-glucose accumulation at 10 uM preincubated for 24 hrs followed by compound wash out and addition of [14C]-D-glucose measured after 5 mins by scintillation counting method relative to control. More on the design: scale not given: the % may be the effect or the level left. A digest of the protocol:
as §2

The species entered for data set [18] is Mus musculus. The data set is described as follows: Antagonist activity at NMDA receptor in Nras driven p53 deficient mouse HCC cell membranes assessed as potentiation of 2.5 uM sorafenib-mediated antiproliferative activity by measuring cell viability at 100 uM after 72 hrs by resazurin assay (reference value: […] +/- […]%). For orientation: Resazurin is reduced to fluorescent resorufin, in cell work by metabolically active cells.

The species entered for data set [19] is Mus musculus. In words: Antagonist activity at NMDA receptor in Nras driven p53 deficient mouse HCC cell membranes assessed as potentiation of 10 uM sorafenib-mediated antiproliferative activity by measuring cell viability at 100 uM after 72 hrs by resazurin assay (reference value: […] +/- […]%).
For data set [20], the system named is Brain. In words: Drug uptake in mouse brain at 100 uM administered via perfusion. The note with it: in vivo, other.

Glutamate NMDA receptor; Grin1/Grin2a, sequence (Q00959 whole entry, other chains not shown): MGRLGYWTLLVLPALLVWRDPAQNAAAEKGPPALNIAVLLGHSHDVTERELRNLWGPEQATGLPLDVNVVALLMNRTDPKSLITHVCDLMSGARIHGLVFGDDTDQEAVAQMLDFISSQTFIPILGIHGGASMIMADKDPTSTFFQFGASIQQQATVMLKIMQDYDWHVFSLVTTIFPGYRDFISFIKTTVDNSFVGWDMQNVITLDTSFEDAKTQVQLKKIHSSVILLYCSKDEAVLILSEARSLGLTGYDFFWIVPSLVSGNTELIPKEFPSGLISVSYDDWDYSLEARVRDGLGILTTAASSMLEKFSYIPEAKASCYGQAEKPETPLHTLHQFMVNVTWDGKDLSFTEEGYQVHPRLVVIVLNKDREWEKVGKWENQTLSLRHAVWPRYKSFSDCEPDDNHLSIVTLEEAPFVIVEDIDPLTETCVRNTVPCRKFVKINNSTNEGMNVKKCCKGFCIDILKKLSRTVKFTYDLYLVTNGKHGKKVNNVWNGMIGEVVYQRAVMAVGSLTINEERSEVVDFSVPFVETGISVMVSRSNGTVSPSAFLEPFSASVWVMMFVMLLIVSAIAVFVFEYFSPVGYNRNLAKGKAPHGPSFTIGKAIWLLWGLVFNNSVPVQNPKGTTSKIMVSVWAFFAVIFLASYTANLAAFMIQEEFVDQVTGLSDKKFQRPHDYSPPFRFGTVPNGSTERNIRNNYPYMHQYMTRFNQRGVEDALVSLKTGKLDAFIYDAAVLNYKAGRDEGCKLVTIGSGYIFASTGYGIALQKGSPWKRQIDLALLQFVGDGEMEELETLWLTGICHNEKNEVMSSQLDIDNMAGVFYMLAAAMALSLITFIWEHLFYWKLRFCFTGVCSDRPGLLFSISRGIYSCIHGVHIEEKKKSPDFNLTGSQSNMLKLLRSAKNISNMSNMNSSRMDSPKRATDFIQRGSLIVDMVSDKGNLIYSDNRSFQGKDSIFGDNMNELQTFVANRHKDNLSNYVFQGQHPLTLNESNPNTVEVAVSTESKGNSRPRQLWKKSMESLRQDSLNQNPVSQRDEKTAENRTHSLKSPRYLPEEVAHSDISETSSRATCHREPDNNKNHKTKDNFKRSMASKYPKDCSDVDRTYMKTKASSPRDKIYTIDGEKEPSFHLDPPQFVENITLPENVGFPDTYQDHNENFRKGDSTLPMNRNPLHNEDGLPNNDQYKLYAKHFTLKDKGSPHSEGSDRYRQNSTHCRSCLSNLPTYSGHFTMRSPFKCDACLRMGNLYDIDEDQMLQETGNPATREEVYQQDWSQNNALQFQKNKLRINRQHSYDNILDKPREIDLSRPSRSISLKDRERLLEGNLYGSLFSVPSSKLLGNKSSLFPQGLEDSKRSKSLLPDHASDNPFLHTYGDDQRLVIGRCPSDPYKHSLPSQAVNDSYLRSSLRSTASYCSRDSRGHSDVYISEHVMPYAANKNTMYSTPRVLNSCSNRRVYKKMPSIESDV
Glutamate receptor ionotropic, kainate 3, sequence (P42264 whole entry): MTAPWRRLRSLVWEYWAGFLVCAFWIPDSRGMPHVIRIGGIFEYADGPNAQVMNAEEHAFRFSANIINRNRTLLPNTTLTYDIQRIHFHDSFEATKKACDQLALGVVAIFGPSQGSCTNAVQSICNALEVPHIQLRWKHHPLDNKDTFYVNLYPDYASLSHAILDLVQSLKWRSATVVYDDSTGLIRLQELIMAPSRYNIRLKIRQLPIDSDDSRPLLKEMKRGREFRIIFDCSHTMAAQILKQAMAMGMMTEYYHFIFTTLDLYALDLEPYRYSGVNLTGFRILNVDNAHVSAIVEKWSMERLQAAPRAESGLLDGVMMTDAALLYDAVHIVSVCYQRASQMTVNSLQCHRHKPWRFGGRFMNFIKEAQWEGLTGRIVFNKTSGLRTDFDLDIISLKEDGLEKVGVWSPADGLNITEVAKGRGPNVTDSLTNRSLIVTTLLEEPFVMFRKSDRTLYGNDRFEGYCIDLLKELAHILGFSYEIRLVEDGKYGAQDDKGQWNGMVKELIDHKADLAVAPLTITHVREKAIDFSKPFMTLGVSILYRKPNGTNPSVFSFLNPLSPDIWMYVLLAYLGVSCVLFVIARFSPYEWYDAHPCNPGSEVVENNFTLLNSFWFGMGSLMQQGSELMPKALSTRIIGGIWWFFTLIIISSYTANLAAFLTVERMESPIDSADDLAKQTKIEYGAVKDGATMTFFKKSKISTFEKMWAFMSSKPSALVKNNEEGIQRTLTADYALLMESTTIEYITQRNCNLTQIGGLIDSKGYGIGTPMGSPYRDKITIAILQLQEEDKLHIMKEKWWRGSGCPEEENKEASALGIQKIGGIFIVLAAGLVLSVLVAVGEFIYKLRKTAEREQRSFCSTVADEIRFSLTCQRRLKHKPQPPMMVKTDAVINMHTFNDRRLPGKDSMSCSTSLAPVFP
Glutamate receptor ionotropic, kainate 2, sequence (P42260 whole entry): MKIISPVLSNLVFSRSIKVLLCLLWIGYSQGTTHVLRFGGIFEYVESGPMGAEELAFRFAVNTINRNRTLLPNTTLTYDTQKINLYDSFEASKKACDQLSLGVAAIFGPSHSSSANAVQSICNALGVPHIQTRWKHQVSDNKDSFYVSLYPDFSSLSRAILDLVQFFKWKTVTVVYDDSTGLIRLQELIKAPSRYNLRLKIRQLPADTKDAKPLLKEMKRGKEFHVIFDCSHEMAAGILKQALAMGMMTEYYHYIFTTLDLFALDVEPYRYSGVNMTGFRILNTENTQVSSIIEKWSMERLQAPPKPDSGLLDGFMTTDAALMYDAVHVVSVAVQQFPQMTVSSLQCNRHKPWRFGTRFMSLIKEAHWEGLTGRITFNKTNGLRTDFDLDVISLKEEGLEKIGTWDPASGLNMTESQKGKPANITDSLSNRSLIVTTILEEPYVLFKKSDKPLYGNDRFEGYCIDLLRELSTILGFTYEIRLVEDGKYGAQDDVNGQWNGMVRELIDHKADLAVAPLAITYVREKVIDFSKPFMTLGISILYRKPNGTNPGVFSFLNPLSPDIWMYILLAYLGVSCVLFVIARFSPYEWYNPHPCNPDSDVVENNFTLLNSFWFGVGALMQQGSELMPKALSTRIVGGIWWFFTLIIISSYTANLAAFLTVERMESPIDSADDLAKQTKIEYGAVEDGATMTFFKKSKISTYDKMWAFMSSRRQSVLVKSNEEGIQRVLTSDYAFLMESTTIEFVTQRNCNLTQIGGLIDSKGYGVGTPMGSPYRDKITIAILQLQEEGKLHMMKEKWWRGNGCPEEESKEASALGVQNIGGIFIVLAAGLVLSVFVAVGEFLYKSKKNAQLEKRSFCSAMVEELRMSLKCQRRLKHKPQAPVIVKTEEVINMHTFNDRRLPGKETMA

A word on the pKi: it is the negative decadic logarithm of the Ki, by convention in mol/L. As a reminder, the pIC50 is the IC50 on a negative log10 scale, so that one unit is a factor of ten. The term Kp denotes tissue or fluid exposure divided by exposure in the circulation. Regarding `Cl.O=C(O)c1cc([C@H]2CCN[C@@H]2C(=O)O)ccc1Cl`, the results for the pKi in data set [1], in data set [4] and in data set [5] were 3.88, less than 4.00 and 5.33, respectively. Further, the pIC50 in data set [2] was less than 4.00; in data set [3], less than 4.00; in data set [5] it was 4.82. Also, the Cmax was determined as 43.4 nmol/g in the data set on Plasma [6] and 0.3 nmol/g in the data set with Brain [10]. In addition, the “beta t1/2” value with Plasma [7] is 30 min; in the data set with Liver [9], 36 min. In the data set on Liver [8], this compound came in with an AUC of 575 nmol·min/g. The same compound gave a Kp in data set [11] of 0.19. For the same compound, the Activity entry is “Non-Toxic” in the data set on Mus musculus [12]; 68% in the data set filed under Mus musculus [13]; 96% in the data set listed under Mus musculus [14]; 34% in the data set filed under Mus musculus [15]; 201% in the data set listed under Mus musculus [16]; 84% in the data set listed under Mus musculus [17]. The results for the Activity in the data set filed under Mus musculus [18] and in the data set listed under Mus musculus [19] were 30% and 24%, respectively. Besides, in the data set with Brain [20], the Drug uptake is on record as 5 pmol/g.
